In ChEMBL document CHEMBL5674889, “Enhanced JunD/RSK3 signalling due to loss of BRD4/FOXD3/miR-548d-3p axis determines BET inhibition resistance” (2020):
Active and inactive are the calls of the source. No cut-off for these calls is given here.

Legend:
MDA-MB-231 [1] = experiment: Effect on JUND dependent RPS6KA2 transcription in human JUND-knockdown MDA-MB-231 cells assessed reduction in transcription level at 1 uM by EMSA analysis; type: functional, cell-based
MDA-MB-231 [2] = experiment: Antiproliferative activity in human MDA-MB-231 cells assessed as cell growth in the presence of miR-548d-3p inhibitor at 1 uM by CCK-8 assay; type: functional, cell-based
Method in brief: (§1)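 BLBC cells transfected with miR-548d-3p mimic or inhibitor, with or without JQ1; growth read by CCK-8 assay relative to DMSO-treated control, seeded at 3000/well. Triplicates, mean ± SD, one-way ANOVA.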

BT-549 [3] = experiment: Antiproliferative activity in human RPS6KA2 expressed in JUND knock-down BT-549 cells assessed as inhibition of cell growth at 1 uM by CCK-8 assay; type: functional, cell-based
MDA-MB-231 [4] = experiment: Antiproliferative activity in human FOXD3-knockdown MDA-MB-231 cells assessed as cell growth at 1 uM by CCK-8 assay; type: functional, cell-based
MDA-MB-231 [5] = experiment: Induction of apoptosis in human MDA-MB-231 cells in the presence of osimertinib at 1 uM by flow cytometry analysis; type: functional, cell-based
Method in brief: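 Cells given JQ1 and/or osimertinib, then stained with Annexin V-FITC plus propidium iodide (10 min, room temperature, dark; 1 × 10^6 cells/ml in binding buffer after two PBS washes) and analysed by flow cytometry; one-way ANOVA.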

MDA-MB-231 [6] = experiment: Induction of apoptosis in human MDA-MB-231 cells expressing vector control assessed as viable cells at 1 uM by Annexin V-FITC flow cytometric analysis (reference value: 91.91%); type: functional; details: read-out: Activity
Method in brief: (§2)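 Stable clones (vector, RSK3-overexpressing or RPS6KA2-knockdown) treated ± JQ1 1 μM. Cells washed twice in PBS, resuspended at 1 × 10^6 cells/ml in binding buffer, stained with Annexin V-FITC and propidium iodide for 10 min at room temperature in the dark, then read by flow cytometry. Three independent experiments; one-way ANOVA.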

MDA-MB-231 [7] = experiment: Antiproliferative activity in human FOXD3-knockdown MDA-MB-231 cells co-silenced with shRNA of RPS6KA2 assessed as cell growth at 1 uM by CCK-8 assay; type: functional, cell-based
MDA-MB-231 [8] = experiment: Antiproliferative activity in human RPS6KA2-knockdown MDA-MB-231 cells assessed as inhibited cell growth at 1 uM for 48 hrs by CCK-8 assay; type: functional, cell-based
MDA-MB-231 [9] = experiment: Antiproliferative activity in human MDA-MB-231 cells assessed as inhibited cell growth in the presence of osimertinib at 1 uM for 48 hrs by CCK-8 assay; type: functional, cell-based
Method in brief: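 Cells seeded 3000/well, adhered overnight, treated with JQ1 (1 μM) with or without osimertinib (1 μM) for 48 h; growth by CCK-8 kit, normalized to DMSO-treated control; triplicates, mean ± SD, one-way ANOVA.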

MDA-MB-231 [10] = experiment: Antiproliferative activity in human JUND-overexpressing MDA-MB-231 cells assessed as tumor sphere formation at 1 uM by Tumor sphere assay; type: functional, cell-based
MDA-MB-231 [11] = experiment: Induction of apoptosis in human MDA-MB-231 cells expressing vector control assessed as early apoptotic cells at 1 uM by Annexin V-FITC flow cytometric analysis (reference value: 4.02%); type: functional; method in brief: as §2
MDA-MB-231 [12] = experiment: Effect on human JUND-knockdown MDA-MB-231 cells assessed as reduction of RSK3 protein expression at 1 uM by Western blot analysis; type: functional, cell-based
Method in brief: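 RSK3 and JunD were probed by western blot in JUND-knockdown or JUND-overexpressing stable clones and their controls, all selected with puromycin 1.0 μg/ml. Antibodies used at 1:1000.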

BT-549 [13] = experiment: Cytotoxicity in human RSK3-overexpressing BT-549 cells assessed as cell viability at 1 uM for 48 hrs by CellTiter-Glo luminescent cell viability assay; type: functional, cell-based
Method in brief: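 CellTiter-Glo viability: stable overexpressing or shRNA clones (puromycin 1.0 μg/ml selection) seeded 3000 cells/well, adhered overnight, then exposed to 1 μM for 48 h. Luminescence is background-subtracted and normalised to DMSO-treated control. Triplicates, mean ± SD, one-way ANOVA. MDA-MB-231 cells are kept in DMEM and BT549 in RPMI-1640, each with 10% FBS.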

MDA-MB-231 [14] = experiment: Antiproliferative activity in human MDA-MB-231 cells assessed as inhibition of cell growth at 1 uM by CCK-8 assay; type: functional, cell-based
MDA-MB-231 [15] = experiment: Antiproliferative activity in human MDA-MB-231 cells assessed as cell growth in the presence of miR-548d-3p at 1 uM by CCK-8 assay; type: functional, cell-based; method in brief: as §1
MDA-MB-231 [16] = experiment: Antitumor activity against human MDA-MB-231 cells xenografted in BALB/c nude mouse assessed as reduction in tumor weight at 35 mg/kg/day, sc administered every 2 days; type: functional, organism-based; details: time 2.0 day
Method in brief: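 Female BALB/c nude mice aged 4–6 weeks received 1 × 10^6 MDA-MB-231 control or knockdown cells subcutaneously, n = 7 per group. Dosing at 35 mg/kg every 2 days began at an average tumour volume of 90 mm3. Tumours were weighed after 25 days.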

MDA-MB-231 [17] = experiment: Effect on human RPS6KA2 knockdown MDA-MB-231 cells assessed as RSK3 protein expression at 1 uM for 24 hrs by Western blot analysis; type: functional, cell-based
BT-549 [18] = experiment: Effect on human BRD4-knockdown BT-549 cells assessed as miR-548d-3p expression at 1 uM by real-time PCR analysis; type: functional, cell-based
BT-549 [19] = experiment: Antiproliferative activity in human FOXD3-knockdown BT-549 cells co-silenced with shRNA of JUND assessed as cell growth at 1 uM by CCK-8 assay; type: functional, cell-based
MDA-MB-231 [20] = experiment: Effect on induction of RPS6KA2 transcription in human MDA-MB-231 cells assessed as JunD protein expression at 1 uM for 24 hrs by Western blot analysis; type: functional, cell-based
BT-549 [21] = experiment: Effect on human BT-549 cells assessed as miR-548d-5p expression at 1 uM by real-time PCR analysis; type: functional, cell-based
BT-549 [22] = experiment: Effect on induction of RPS6KA2 transcription in human BT-549 cells assessed as JunD protein expression at 1 uM for 24 hrs by Western blot analysis; type: functional, cell-based
BT-549 [23] = experiment: Effect on human BT-549 cells assessed as RPS6KA2 mRNA expression in the presence of miR-548d-3p at 1 uM by RT-PCR analysis; type: functional, cell-based
MDA-MB-231 [24] = experiment: Effect on human RPS6KA2 transfected MDA-MB-231 cells by measuring luciferase activity at 20 uM by Luciferase reporter assay; type: functional, cell-based
MDA-MB-231 [25] = experiment: Effect on human RPS6KA2-knockdown MDA-MB-231 cells assessed as RSK3 protein expression at 1 uM by Western blot analysis; type: functional, cell-based
MDA-MB-231 [26] = experiment: Induction of apoptosis in human MDA-MB-231 cells over expressing RSK3 assessed as viable cells at 1 uM by Annexin V-FITC flow cytometric analysis (reference value: 91.18%); type: functional; details: read-out: Activity; method in brief: as §2

Cc1sc2c(c1C)C(c1ccc(Cl)cc1)=N[C@@H](CC(=O)OC(C)(C)C)c1nnc(C)n1-2
Activity (MDA-MB-231 [1]): Active | Activity (MDA-MB-231 [2]): Active | Activity (BT-549 [3]): Active | Activity (MDA-MB-231 [4]): Active | Activity (MDA-MB-231 [5]): Active | viability at 1 µM (MDA-MB-231 [6]): 76.7% | Activity (MDA-MB-231 [7]): Active | Activity (MDA-MB-231 [8]): Active | Activity (MDA-MB-231 [9]): Active | Activity (MDA-MB-231 [10]): Active | Activity (MDA-MB-231 [11]): 16.3% | Activity (MDA-MB-231 [12]): Active | Activity (BT-549 [13]): Active | Activity (MDA-MB-231 [14]): Active | Activity (MDA-MB-231 [15]): Active | Activity (MDA-MB-231 [16]): Active | Activity (MDA-MB-231 [17]): Active | Activity (BT-549 [18]): Active | Activity (BT-549 [19]): Active | Activity (MDA-MB-231 [20]): Active | Activity (BT-549 [21]): Active | Activity (BT-549 [22]): Active | Activity (BT-549 [23]): Active | Activity (MDA-MB-231 [24]): Active | Activity (MDA-MB-231 [25]): Active | viability at 1 µM (MDA-MB-231 [26]): 88.3%
